According to ChEMBL document CHEMBL1145417, “Cytotoxic clerodane diterpenoids from fruits of Casearia grewiifolia” (J Nat Prod, 2007):
Converted amounts (≈) assume the structure as drawn. The source made the active and inactive calls. No cut-off for these calls is given here.

Columns and labels:
Type in all cases: functional, cell-based
[1] = (§1) Cytotoxicity against human BC1 cells
Outline: (§2)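 Colorimetric cytotoxicity assay following Skehan and co-workers' method. The cells were human KB (epidermoid carcinoma of the mouth), BC1 (breast cancer) and NCI-H187 (small cell lung cancer). Ellipticine and doxorubicin were the reference compounds.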

NCI-H187 = experiment: Cytotoxicity against human NCI-H187 cells; outline: as §2
KB = experiment: Cytotoxicity against human KB cells; outline: as §2
BC1 = experiment: as §1; outline: as §2

Row | Compound | IC50 [1] [µg/mL] | IC50 (NCI-H187) [µg/mL] | IC50 (KB) [µg/mL] | Activity (KB) | Activity (BC1)
1 | C=C/C(C)=C\C[C@]1(C)[C@H](C)CC[C@@]23C(=C[C@H](OC(=O)CCC)C[C@@H]12)[C@@H](OC(C)=O)O[C@H]3OC(C)=O (relative stereo) [CASEARGREWINS E] | 0.91 (≈ 1.86 µM) | 0.15 (≈ 0.307 µM) | 0.66 (≈ 1.35 µM) | – | –
2 | C=C/C(C)=C\C[C@]1(C)[C@H](C)C[C@H](O)[C@@]23C(=C[C@H](OC(=O)CCC)C[C@@H]12)[C@@H](OC(C)=O)O[C@H]3OC(C)=O (relative stereo) [CASEARGREWINS F] | 0.2 (≈ 0.396 µM) | 4.72 (≈ 9.35 µM) | – | inactive | –
3 | C=C/C(C)=C\C[C@]1(C)[C@H](C)C[C@H](O)[C@@]23C(=C[C@H](OC(=O)CCC)C[C@@H]12)[C@@H](OC)O[C@H]3OC(C)=O (relative stereo) [CASEARGREWINS G] | 3.97 (≈ 8.33 µM) | 5.57 (≈ 11.7 µM) | 0.67 (≈ 1.41 µM) | – | –
4 | C=C/C(C)=C\C[C@]1(C)[C@H](C)CC[C@@]23C(=C[C@H](OC(=O)CCCCC)C[C@@H]12)[C@@H](OC(C)=O)O[C@H]3OC(C)=O (relative stereo) [CASEARGREWINS H] | 0.21 (≈ 0.406 µM) | 0.54 (≈ 1.05 µM) | 0.88 (≈ 1.7 µM) | – | –
5 | C=C/C(C)=C\C[C@]1(C)[C@H](C)C[C@H](O)[C@@]23C(=C[C@H](OC(=O)CCCCC)C[C@@H]12)[C@@H](OC(C)=O)O[C@H]3OC(C)=O (relative stereo) [CASEARGREWINS I] | 0.36 (≈ 0.676 µM) | 0.33 (≈ 0.62 µM) | 3.04 (≈ 5.71 µM) | – | –
6 | C=C/C(C)=C\C[C@]1(C)[C@H](C)C[C@H](O)[C@@]23C(=C[C@H](OC(=O)CCCCC)C[C@@H]12)[C@@H](OC)O[C@H]3OC(C)=O (relative stereo) [CASEARGREWINS J] | 0.99 (≈ 1.96 µM) | 1.22 (≈ 2.42 µM) | – | inactive | –
7 | C=C/C(C)=C\C[C@]1(C)[C@H](C)[C@@H](O)[C@H](O)[C@@]23C(=C[C@H](OC(=O)CCCCC)C[C@@H]12)[C@@H](OC)O[C@H]3OC(C)=O (relative stereo) [CASEARGREWINS K] | 3.4 (≈ 6.53 µM) | 5.11 (≈ 9.81 µM) | – | inactive | –
8 | C=C/C(C)=C\C[C@]1(C)[C@H](C)C[C@H](O)[C@@]23C(=C[C@H](OC(=O)CC(C)C)C[C@@H]12)[C@@H](OC(C)=O)O[C@H]3OC(C)=O (relative stereo) [CASEARGREWINS L] | – | 0.32 (≈ 0.617 µM) | 6 (≈ 11.6 µM) | – | inactive
9 | COc1cccc2c1C(=O)c1c(O)c3c(c(O)c1C2=O)C[C@@](O)(C(=O)CO)C[C@@H]3O[C@H]1C[C@H](N)[C@H](O)[C@H](C)O1 [DOXORUBICIN] | 0.13 (≈ 0.239 µM) | 0.048 (≈ 0.0883 µM) | 0.23 (≈ 0.423 µM) | – | –
10 | Cc1c2ccncc2c(C)c2c1[nH]c1ccccc12 [ELLIPTECINE] | 0.13 (≈ 0.528 µM) | – | 0.67 (≈ 2.72 µM) | – | –
11 | C=C/C(C)=C\C[C@]1(C)[C@H](C)[C@@H](O)[C@H](O)[C@@]23C(=C[C@H](OC(=O)CC(C)C)C[C@@H]12)[C@@H](OC(C)=O)O[C@H]3OC(C)=O [ESCULENTIN B] | 0.17 (≈ 0.318 µM) | 0.68 (≈ 1.27 µM) | – | inactive | –
